Reference: ChEMBL document CHEMBL4014266, “Anti-Neurodegenerative Biflavonoid Glycosides from Impatiens balsamina” (J Nat Prod, 2017)
Values belong to the compound of their own block, whether it stands above or below them.

Key:
[1] = Cytotoxicity against rat C6 cells assessed as cell viability at 20 uM after 24 hrs by MTT assay relative to control; type: cell-based; conditions: read-out: Activity
How it was run: (§1)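 C6 cells seeded at 1 × 10^5 cells/well; after 1 d switched to serum-free DMEM with 20 μM compound for 24 h. NGF in conditioned medium measured by ELISA as percent of untreated control (100%); viability by MTT as percent. 6-shogaol as positive control.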

C6 = test: Neuroprotective activity in rat C6 cells assessed as NGF secretion at 20 uM after 24 hrs by ELISA relative to control; type: functional; how it was run: as §1
BT-549 = test: Cytotoxicity against human BT549 cells after 48 hrs by SRB assay; type: functional, cell-based; conditions: BT-549, 48 h
How it was run: (§2)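 Quantitative staining of cellular protein with sulforhodamine B across human tumour lines A549, SK-OV-3, SK-MEL-2 and Bt549; IC50 derived. Etoposide served as positive control.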

[2] = Cytotoxicity against mouse BV2 cells assessed as cell viability at 20 uM after 24 hrs by MTT assay relative to control; type: cell-based, BV-2; conditions: read-out: Activity
How it was run: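 BV-2 cells seeded at 4 × 10^4 cells/well, treated with 20 μM compound; viability read by MTT and expressed as percent. Mean ± SD of three independent experiments.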

BV-2 = test: Antiinflammatory activity in mouse BV2 cells assessed as inhibition of LPS-induced nitrite production after 24 hrs by Griess assay; type: functional, cell-based; conditions: BV-2, 24 h
How it was run: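 BV-2 microglia seeded at 4 × 10^4 cells/well, exposed to graded doses of compounds with LPS stimulation. Nitrite quantified against a sodium nitrite standard curve; IC50 taken as the concentration giving 50% inhibition of NO production. L-NMMA as positive control. Mean ± SD of three independent experiments.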

SK-OV-3 = test: Cytotoxicity against human SKOV3 cells after 48 hrs by SRB assay; type: functional, cell-based; conditions: SK-OV-3, 48 h; how it was run: as §2
A549 = test: Cytotoxicity against human A549 cells after 48 hrs by SRB assay; type: functional, cell-based; conditions: A549, 48 h; how it was run: as §2
SK-MEL-2 = test: Cytotoxicity against human SK-MEL-2 cells after 48 hrs by SRB assay; type: functional, cell-based; conditions: SK-MEL-2, 48 h; how it was run: as §2

IC50 (BV-2): 39.2 µM
Compound: C[C@@H]1O[C@@H](OC[C@H]2O[C@@H](Oc3c(-c4ccc(O)cc4)oc4c([C@@]56O[C@]5(c5ccc(O)cc5)Oc5cc(O)cc(O)c5C6=O)c(O)cc(O)c4c3=O)[C@H](O)[C@@H](O)[C@@H]2O)[C@H](O)[C@H](O)[C@H]1O
IC50 (BT-549): > 10 µM
viability at 24 h, 20 µM [2]: 99.9%
viability at 24 h, 20 µM [1]: 102%
IC50 (SK-OV-3): > 10 µM
Activity (C6): 88.36%
IC50 (A549): > 10 µM
IC50 (SK-MEL-2): > 10 µM

IC50 (BV-2): 8.86 µM
Compound: O=c1c(O)c(-c2ccc(O)cc2)oc2cc(O)cc(O)c12 [KAEMPFEROL]
IC50 (BT-549): > 10 µM
viability at 24 h, 20 µM [2]: 119%
viability at 24 h, 20 µM [1]: 97.2%
IC50 (SK-OV-3): > 10 µM
Activity (C6): 115.98%
IC50 (A549): > 10 µM
IC50 (SK-MEL-2): > 10 µM

IC50 (BV-2): 80.4 µM
Compound: O=c1c(O[C@@H]2O[C@H](CO)[C@@H](O)[C@@H](O)[C@H]2O)c(-c2ccc(O)cc2)oc2cc(O)cc(O)c12
IC50 (BT-549): > 10 µM
viability at 24 h, 20 µM [2]: 97.5%
viability at 24 h, 20 µM [1]: 105%
IC50 (SK-OV-3): > 10 µM
Activity (C6): 83.79%
IC50 (A549): > 10 µM
IC50 (SK-MEL-2): > 10 µM

IC50 (BV-2): 55.6 µM
Compound: O=c1c(O[C@@H]2O[C@H](CO)[C@@H](O)[C@H](O)[C@H]2O)c(-c2ccc(O)c(O)c2)oc2cc(O)cc(O)c12 [ISOQUERCETIN]
IC50 (BT-549): > 10 µM
viability at 24 h, 20 µM [2]: 95.6%
viability at 24 h, 20 µM [1]: 107%
IC50 (SK-OV-3): > 10 µM
Activity (C6): 98.67%
IC50 (A549): > 10 µM
IC50 (SK-MEL-2): > 10 µM

IC50 (BV-2): 56.9 µM
Compound: O=C1c2c(O)cc(O)cc2O[C@]2(c3ccc(O)cc3)O[C@]12c1c(O)cc(O)c2c(=O)c(O[C@@H]3O[C@H](CO)[C@@H](O)[C@H](O)[C@H]3O)c(-c3ccc(O)cc3)oc12
IC50 (BT-549): > 10 µM
viability at 24 h, 20 µM [2]: 104%
viability at 24 h, 20 µM [1]: 107%
IC50 (SK-OV-3): > 10 µM
Activity (C6): 90.12%
IC50 (A549): > 10 µM
IC50 (SK-MEL-2): > 10 µM

IC50 (BV-2): 24.3 µM
Compound: C[C@@H]1O[C@@H](OC[C@H]2O[C@@H](Oc3c(-c4ccc(O)c(O)c4)oc4cc(O)cc(O)c4c3=O)[C@H](O)[C@@H](O)[C@@H]2O)[C@H](O)[C@H](O)[C@H]1O [RUTIN]
IC50 (BT-549): > 10 µM
viability at 24 h, 20 µM [2]: 99.2%
viability at 24 h, 20 µM [1]: 113%
IC50 (SK-OV-3): > 10 µM
Activity (C6): 108.27%
IC50 (A549): > 10 µM
IC50 (SK-MEL-2): > 10 µM

Further lines, the compound ahead of its results:

Compound: CCCCC/C=C/C(=O)CCc1ccc(O)c(OC)c1 [SHOGAOL]
viability at 24 h, 20 µM [1]: 104%
Activity (C6): 143.74%

Compound: O=c1c(O[C@@H]2O[C@H](CO)[C@@H](O)[C@H](O)[C@H]2O)c(-c2ccc(O)cc2)oc2cc(O)cc(O)c12 [ASTRAGALIN]
IC50 (BT-549): > 10 µM
viability at 24 h, 20 µM [2]: 97.5%
IC50 (BV-2): 23.5 µM
viability at 24 h, 20 µM [1]: 115%
IC50 (SK-OV-3): > 10 µM
Activity (C6): 114.67%
IC50 (A549): > 10 µM
IC50 (SK-MEL-2): > 10 µM

Compound: O=C1c2c(O)cc(O)cc2O[C@H](c2cc(O)c(O)c(O)c2)[C@H]1O [AMPELOPSIN]
IC50 (BT-549): > 10 µM
viability at 24 h, 20 µM [2]: 97%
IC50 (BV-2): 32.7 µM
viability at 24 h, 20 µM [1]: 110%
IC50 (SK-OV-3): > 10 µM
Activity (C6): 172.04%
IC50 (A549): > 10 µM
IC50 (SK-MEL-2): > 10 µM

Compound: COc1cc([C@@H]2c3cc4c(cc3[C@@H](O[C@@H]3O[C@@H]5CO[C@@H](C)O[C@H]5[C@H](O)[C@H]3O)[C@H]3COC(=O)[C@H]23)OCO4)cc(OC)c1O [ETOPOSIDE]
IC50 (BT-549): 1.24 µM
IC50 (SK-OV-3): 1.95 µM
IC50 (A549): 0.92 µM
IC50 (SK-MEL-2): 1.1 µM

Compound: O=c1c(O)c(-c2ccc(O)c(O)c2)oc2cc(O)cc(O)c12 [QUERCETIN]
IC50 (BT-549): > 10 µM
viability at 24 h, 20 µM [2]: 101%
IC50 (BV-2): 19.1 µM
viability at 24 h, 20 µM [1]: 103%
IC50 (SK-OV-3): > 10 µM
Activity (C6): 118.77%
IC50 (A549): > 10 µM
IC50 (SK-MEL-2): > 10 µM

Compound: C[C@@H]1O[C@@H](OC[C@H]2O[C@@H](Oc3c(-c4ccc(O)cc4)oc4cc(O)cc(O)c4c3=O)[C@H](O)[C@@H](O)[C@@H]2O)[C@H](O)[C@H](O)[C@H]1O [NICOTIFLOROSIDE]
IC50 (BT-549): > 10 µM
viability at 24 h, 20 µM [2]: 97.9%
IC50 (BV-2): 44.4 µM
viability at 24 h, 20 µM [1]: 99.6%
IC50 (SK-OV-3): > 10 µM
Activity (C6): 97.59%
IC50 (A549): > 10 µM
IC50 (SK-MEL-2): > 10 µM

Compound: CNC(=N)NCCC[C@H](N)C(=O)O [TILARGININE]
viability at 24 h, 20 µM [2]: 120%
IC50 (BV-2): 21.2 µM

Compound: O=C1c2c(O)cc(O)cc2O[C@@]2(c3ccc(O)cc3)O[C@@]12c1c(O)cc(O)c2c(=O)c(O[C@@H]3O[C@H](CO)[C@@H](O)[C@H](O)[C@H]3O)c(-c3ccc(O)cc3)oc12
IC50 (BT-549): > 10 µM
viability at 24 h, 20 µM [2]: 110%
IC50 (BV-2): 33.3 µM
viability at 24 h, 20 µM [1]: 113%
IC50 (SK-OV-3): > 10 µM
Activity (C6): 121.42%
IC50 (A549): > 10 µM
IC50 (SK-MEL-2): > 10 µM

Compound: C[C@@H]1O[C@@H](OC[C@H]2O[C@@H](Oc3c(-c4ccc(O)cc4)oc4c([C@]56O[C@@]5(c5ccc(O)cc5)Oc5cc(O)cc(O)c5C6=O)c(O)cc(O)c4c3=O)[C@H](O)[C@@H](O)[C@@H]2O)[C@H](O)[C@H](O)[C@H]1O
IC50 (BT-549): > 10 µM
viability at 24 h, 20 µM [2]: 100%
IC50 (BV-2): 31 µM
viability at 24 h, 20 µM [1]: 109%
IC50 (SK-OV-3): > 10 µM
Activity (C6): 74.27%
IC50 (A549): > 10 µM
IC50 (SK-MEL-2): > 10 µM

Compound: C[C@@H]1O[C@@H](O[C@H]2[C@H](Oc3c(-c4ccc(O)cc4)oc4cc(O)cc(O)c4c3=O)O[C@H](CO)[C@@H](O)[C@@H]2O)[C@H](O)[C@H](O)[C@H]1O
IC50 (BT-549): > 10 µM
viability at 24 h, 20 µM [2]: 103%
IC50 (BV-2): 31.7 µM
viability at 24 h, 20 µM [1]: 102%
IC50 (SK-OV-3): > 10 µM
Activity (C6): 123.31%
IC50 (A549): > 10 µM
IC50 (SK-MEL-2): > 10 µM
